Data set [1] can be described thus: Metabolic stability in mouse liver microsomes. Format: in vitro ADME. Conditions: 1 µM, scaled from in vitro clearance. The method, boiled down:
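Mouse liver microsomes were incubated in duplicate with test compound (final 1 µM, <0.1% DMSO) in 50 mM phosphate pH 7.4 at 37 °C for 1 h, with and without an NADPH regenerating system. Samples were taken at 0, 10, 20, 30, 45 and 60 min, quenched with ACN/MeOH (2:1) plus internal standard and analysed by LC-MS/MS. t1/2 came from non-linear regression; Clint was derived from it and normalized to protein. Scaling used 52.5 mg protein/g liver, 85.7 g liver/kg and LBF 131 mL min−1 kg−1.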
(In general: Liver microsomes are a subcellular fraction often used to study metabolism.)

Data set [2] has as its system MDCKII-hMDR1 cell monolayers. The data set can be described thus: Permeability on MDCKII-hMDR1 cell monolayers. Format: in vitro ADME, canine. Particulars: MDCKII-hMDR1. The gist of the method:
(§1)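 MDCKII cells overexpressing human MDR1 were seeded on 96-well inserts (0.25 × 10^6 cells per mL) and grown 3 days to confluence. Monolayers were equilibrated 30 min in DPBS pH 7.4 with 1% DMSO. Test compound (10 µM) with lucifer yellow (100 µM, integrity marker) was applied apical-to-basolateral and basolateral-to-apical for 60 min at 37 °C with agitation. Both compartments, plus donor at start, were quantified by LC-MS/MS.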

For data set [3], the system named is P-glycoprotein (human MDR1). Kind of data set: Permeability on MDCKII-hMDR1 cell monolayers. Format: in vitro ADME, canine. Conditions: dog, MDCK-MDR1, pH 7.4. The gist of the method:
as §1

Data set [4] has as its system human tumor cell lines (Capan-1, HCT-116, LN-229, NCI-H460, DND-41, HL-60, K562, Z-138). Kind of data set: Antiproliferative assays, panel of human tumor cell lines. Format: cell-based. The gist of the method: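 Cells from ATCC (DND-41 from DSMZ) were grown in medium with 10% FBS in 384-well plates. Adherent lines were plated overnight first: Capan-1 at 500 and HCT-116, NCI-H460 and LN-229 at 1500 cells/well. Suspension lines were seeded onto compound: HL-60, K-562 and Z-138 at 2500 and DND-41 at 5500 cells/well. Seven concentrations, 100–0.006 µM, from DMSO stocks, 72 h. […] At least two independent experiments.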

The next data set relates to Bcl-2. Particulars: read-out: IC50 (Bcl-2); PDB 6QGK, CHEMBL4438456; cited from earlier work.

This is an account of results in PMC12709234 (RSC Advances, 2025).

pIC50: −log10 of the molar value.

As to `FC(F)(F)c1cc(OCc2cc(-c3ccccc3)no2)c2ccccc2n1` [Compound 7a, 3-Phenyl-5-(((2-(trifluoromethyl)quinolin-4-yl)oxy)methyl)isoxazole], the “% LBF predicted in vivo hepatic clearance” value (from here on “% LBF predicted”) in data set [1] is listed as 74 % LBF. For the same molecule, the Permeability classification result in data set [2] was “low to moderate”. Further, in data set [3], the apical-to-basolateral permeability (Papp A→B) (usually how fast a substance crosses the layer from the apical side) at 60 min, 10 µM was less than 0.1 ×10⁻⁶ cm/s and the Papp B→A (as a rule, the apparent permeability from the basolateral to the apical side of a cell layer) at 60 min, 10 µM was found to be 0.1 ×10⁻⁶ cm/s.
For `FC(F)(F)c1cc(OCc2cc(-c3ccccn3)no2)c2ccccc2n1` [Compound 7b, 3-(Pyridin-2-yl)-5-(((2-(trifluoromethyl)quinolin-4-yl)oxy)methyl)isoxazole], the “antiproliferative activity (in words)” value in data set [4] (all evaluated human tumor cell lines) was “did not exhibit any antiproliferative effects”. For the same molecule, in data set [1], the “% LBF predicted” value is 87 % LBF. Further, in data set [2], the Efflux classification entry was “low” and the Permeability classification entry is on record as “low to moderate”. In data set [3], the Papp A→B at 60 min, 10 µM stood at 6.5 ×10⁻⁶ cm/s; the Papp B→A at 60 min, 10 µM worked out at 4.6 ×10⁻⁶ cm/s; the efflux ratio (commonly the permeability from basolateral to apical divided by that in the opposite direction, in the common usage) at 60 min, 10 µM came out at 0.7.
Regarding `c1ccc(-c2cc(CNc3cccc4cccnc34)on2)cc1` [Compound 8a, 3-Phenyl-5-((quinolin-8-yl-azaneyl)methyl)isoxazole], in data set [1], the “% LBF predicted” value is reported as greater than 97 % LBF. For the same molecule, in data set [2], the Permeability classification result was “low to moderate”. The apical-to-basolateral permeability (Papp A→B) at 60 min, 10 µM in data set [3] came out at 1.7 ×10⁻⁶ cm/s.
Take `c1ccc(-c2cc(CNc3cccc4cccnc34)on2)nc1` [Compound 8b, N-((3-(Pyridin-2-yl)isoxazol-5-yl)methyl)quinolin-8-amine]: the “% LBF predicted” value in data set [1] is listed as 96 % LBF. Further, in data set [2], the Efflux classification result was “low” and the Permeability classification entry is listed as “High”. Besides, in data set [3], the Papp A→B at 60 min, 10 µM stood at 17.2 ×10⁻⁶ cm/s; the Papp B→A at 60 min, 10 µM stood at 27.8 ×10⁻⁶ cm/s; the Papp (in general, the rate of passage across a membrane or cell layer, normalised by area and donor concentration) at 60 min, 10 µM is greater than 10 ×10⁻⁶ cm/s; the efflux ratio at 60 min, 10 µM was 1.6.
In the case of `FC(F)(F)c1ccc(-c2cc(CNc3cccc4cccnc34)on2)cc1` [Compound 8c, N-((3-(4-(Trifluoromethyl)phenyl)isoxazol-5-yl)methyl)quinolin-8-amine], the Permeability classification result in data set [2] is on record as “Low/—”. In data set [3], this molecule returned an apparent permeability from apical to basolateral (Papp A→B) at 60 min, 10 µM of less than 0.1 ×10⁻⁶ cm/s and a Papp B→A at 60 min, 10 µM of less than 0.1 ×10⁻⁶ cm/s.
Turning to `Clc1ccc(-c2cc(CNc3cccc4cccnc34)on2)c(Cl)c1` [Compound 8d, N-((3-(2,4-Dichlorophenyl)isoxazol-5-yl)methyl)quinolin-8-amine], the “% LBF predicted” value in data set [1] is on record as 51 % LBF. Also, in data set [2], the Permeability classification result was “Low/—”. In data set [3], this molecule showed a Papp A→B at 60 min, 10 µM of less than 0.1 ×10⁻⁶ cm/s and an apparent permeability from basolateral to apical (Papp B→A) at 60 min, 10 µM of less than 0.1 ×10⁻⁶ cm/s.
As for `N#Cc1ccc(-c2cc(CNc3cccc4cccnc34)on2)cc1` [Compound 8e, 4-(5-((Quinolin-8-ylamino)methyl)isoxazol-3-yl)benzonitrile], the “% LBF predicted” value in data set [1] was 55 % LBF. In addition, in data set [2], the Efflux classification entry is listed as “low” and the Permeability classification result is “Moderate”. In data set [3], the Papp A→B at 60 min, 10 µM is 3.6 ×10⁻⁶ cm/s; the apparent permeability from basolateral to apical (Papp B→A) at 60 min, 10 µM worked out at 3.1 ×10⁻⁶ cm/s; the efflux ratio at 60 min, 10 µM is 0.9.
On to `N/C(=N\O)c1ccc(-c2cc(CNc3cccc4cccnc34)on2)cc1` [Compound 8f, (Z)-N′-hydroxy-4-(5-((quinolin-8-ylamino)methyl)isoxazol-3-yl)benzimidamide], for which, in data set [4] (Homo sapiens, read-out: IC50 values against DND-41, HL-60, Z-138 and Capan-1), the negative logarithm of the IC50 (pIC50) (commonly the IC50 on a negative log10 scale, so that one unit is a factor of ten) is 5.33 to 5.68. Moreover, in data set [1], the “% LBF predicted” value is given as 53 % LBF. Besides, in data set [2], the Efflux classification result was “low” and the Permeability classification result was “High”. In addition, in data set [3], the apparent permeability from apical to basolateral (Papp A→B) at 60 min, 10 µM stood at 15 ×10⁻⁶ cm/s; the apparent permeability from basolateral to apical (Papp B→A) at 60 min, 10 µM was found to be 13.7 ×10⁻⁶ cm/s; the Papp at 60 min, 10 µM is greater than 10 ×10⁻⁶ cm/s; the efflux ratio at 60 min, 10 µM came to 0.9.
Turning to `CCCCN(CCCC)C(=O)c1cc(C)n(-c2ccccc2C(=O)N2Cc3ccccc3C[C@H]2CN)n1` [Compound J1Q, (S)-1-(2-(3-(aminomethyl)-1,2,3,4-tetrahydroisoquinoline-2-carbonyl)phenyl)-N,N-dibutyl-5-methyl-1H-pyrazole-3-carboxamide], the pIC50 in the data set with Bcl-2 was 5.89.
